The text below walks through data of ChEMBL document CHEMBL3112527, “Quinoline-pyrimidine hybrids: synthesis, antiplasmodial activity, SAR, and mode of action studies” (J Med Chem, 2014).

In brackets after ≈: the same amount, converted by molar mass. Activity calls are given as the source filed them. The rule behind the calls is not given here.

Data set [1] concerns Human betaherpesvirus 5. Briefly: Antiviral activity against Cytomegalovirus Davis infected in HEL cells assessed as inhibition of virus-induced cytopathicity. In kind it is functional, organism-based. Background: Protection from cytopathic effect is a common read-out in antiviral testing.
Data set [2] relates to Ferriprotoporphyrin IX. Briefly: Binding affinity to monomeric Fe(III)PPIX by 1H NMR spectra analysis.
Data set [3] deals with Human alphaherpesvirus 2. Briefly: Antiviral activity against HSV-2 G infected in HEL cells assessed as inhibition of virus-induced cytopathicity. As to conditions: strain G. The class given is functional, organism-based. Summed up: (§1)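 Confluent monolayers (HEL, Vero, HeLa or CrFK, as applicable) were inoculated with 100 CCID50 of virus, with 1 CCID50 being the dose that infects 50% of cultures. Infection ran in the presence of varying compound concentrations. Inhibition of virus-induced cytopathicity was scored against infected cultures left untreated.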

A short description of data set [4]: Cytotoxicity against human HeLa cells assessed as alteration of cell morphology by microscopic analysis. The class given is cell-based. The conditions noted are these: read-out: MIC. Put shortly:
(§2)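 Cells (Vero, HEL, MDCK or HeLa) were exposed to a range of sample concentrations. The value reported is the concentration required to cause a microscopically detectable alteration of normal cell morphology.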

For data set [5], the system named is Ferriprotoporphyrin IX. Briefly: Binding affinity to monomeric Fe(III)PPIX at 5 umol by mass spectra analysis. Summed up: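 Solution-phase mass spectra were recorded after adding monomeric heme (5 μmol) to the compound (5 μmol) in 40% aqueous DMSO. The region between 1008 and 1024 Da was examined for adduct signals.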
Data set [6] has as its system Heme. Briefly: Binding affinity to heme assessed as inhibition of beta-hematin formation at 1.2 equiv after 1 hr by FT-IR spectroscopic analysis.
In data set [7] the test system is Plasmodium falciparum. Briefly: Antiplasmodial activity against chloroquine-sensitive asexual erythrocytic stage of Plasmodium falciparum D10 assessed as parasite growth inhibition by lactate dehydrogenase assay. In kind it is functional, organism-based. Summed up: (§3)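 Parasite lactate dehydrogenase assay (modified Makler method). Samples held as 20 mg/mL stocks in DMSO, diluted on test day. Full dose-response: starting at 10 μg/mL, 2-fold serial dilution in complete medium over 10 concentrations down to 0.02 μg/mL. Chloroquine, artesunate and MMV390048 served as references. IC50 from nonlinear dose-response curve fitting; mean of three independent experiments.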

Data set [8] relates to Human alphaherpesvirus 3. Briefly: Antiviral activity against Varicella-zoster virus infected in HEL cells assessed as inhibition of virus-induced cytopathicity. The class given is functional, organism-based.
Data set [9] relates to HEL. Briefly: Cytotoxicity against HEL cells assessed as alteration of cell morphology by microscopic analysis. The conditions noted are these: human. The class given is cell-based. Summed up: as §2
Data set [10] has as its system Respiratory syncytial virus. Briefly: Antiviral activity against Respiratory syncytial virus infected in human HeLa cells assessed as inhibition of virus-induced cytopathicity. In kind it is functional, organism-based. Put shortly:
as §1

For data set [11], the system named is Vesicular stomatitis virus. Briefly: Antiviral activity against Vesicular stomatitis virus infected in human HeLa cells assessed as inhibition of virus-induced cytopathicity. In kind it is functional, organism-based. Put shortly:
(§4)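 Confluent monolayers in 96-well plates were inoculated with 100 CCID50 of virus in the presence of varying concentrations of compound. Read-out was inhibition of virus-induced cytopathicity, compared with untreated infected cultures. Cytotoxicity was judged microscopically or by MTT viability staining.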

Data set [12] has as its system Ferriprotoporphyrin IX. Briefly: Binding affinity to monomeric Fe(III)PPIX at pH 5.6. Put shortly:
(§5)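 UV-vis titration of monomeric Fe(III)PPIX (2.4 μM) with stepwise additions of compound (0−69 μM, in DMSO), in aqueous DMSO. Buffer was 0.02 M HEPES at pH 7.4 or 0.02 M MES at pH 5.6. Decrease of the Soret band at 402 nm was followed. Association constants were calculated from the titration curves. Stoichiometry was taken from Job's plot.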

For data set [13], the system named is Coxsackievirus B4. Briefly: Antiviral activity against Coxsackievirus B4 infected in human HeLa cells assessed as inhibition of virus-induced cytopathicity. In kind it is functional, organism-based. Summed up:
as §1

In data set [14] the test system is Feline coronavirus. Briefly: Antiviral activity against Feline coronavirus infected in cat CRFK cells assessed as inhibition of virus-induced cytopathicity. In kind it is functional, organism-based. Put shortly: as §1
Data set [15] deals with Heme. Briefly: Binding affinity to mu-oxodimeric heme at pH 5.8. Summed up:
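μ-Oxo dimer heme (10 μM) in 20 mM phosphate buffer, pH 5.8, titrated stepwise with compound (0.3−16 μM). Decrease in absorbance at 362 nm was monitored, and the binding constant was calculated from the titration curve.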

Data set [16] relates to Human alphaherpesvirus 1. Briefly: Antiviral activity against thymidine kinase-negative acyclovir-resistant HSV-1 KOS infected in HEL cells assessed as inhibition of virus-induced cytopathicity. In kind it is functional, organism-based. Put shortly:
as §4

For data set [17], the system named is Plasmodium falciparum. Briefly: Potency index, ratio of chloroquine IC50 to compound IC50 for chloroquine-resistant asexual erythrocytic stage of Plasmodium falciparum Dd2. The class given is functional.
Data set [18] deals with Ferriprotoporphyrin IX. Briefly: Binding affinity to monomeric Fe(III)PPIX at pH 7.4. Summed up: as §5
Data set [19] concerns Coxsackievirus B4. Briefly: Antiviral activity against Coxsackievirus B4 infected in African green monkey Vero cells assessed as inhibition of virus-induced cytopathicity. In kind it is functional, organism-based. Put shortly:
as §1

Data set [20] in a line: Aqueous solubility of the compound in PBS buffer at pH 7.4 after 24 hrs by HPLC analysis. The class given is physicochemical. As to conditions: pH 7.4, 24 h.
In data set [21] the test system is Punta Toro virus. Briefly: Antiviral activity against Punta Toro virus infected in African green monkey Vero cells assessed as inhibition of virus-induced cytopathicity. The class given is functional, organism-based. Put shortly: as §1
For data set [22], the system named is Human alphaherpesvirus 1. Briefly: Antiviral activity against HSV-1 KOS infected in HEL cells assessed as inhibition of virus-induced cytopathicity. The class given is functional, organism-based. Put shortly:
as §1

Data set [23] deals with Human respirovirus 3. Briefly: Antiviral activity against parainfluenza virus 3 infected in African green monkey Vero cells assessed as inhibition of virus-induced cytopathicity. The class given is functional, organism-based. Put shortly:
as §1

For data set [24], the system named is DNA. Briefly: Binding affinity to calf thymus DNA at 5:1 DNA to compound ratio by spectrophotometric analysis (reference value: 59.5 degC). In kind it is nucleic-acid assay. As to conditions: Bos taurus.
The subject of data set [25] is Vero. Briefly: Cytotoxicity against African green monkey Vero cells assessed as alteration of cell morphology by microscopic analysis. The class given is cell-based. As to conditions: chlorocebus sabaeus. Summed up: as §2
In data set [26] the test system is DNA. Briefly: Binding affinity to calf thymus DNA by fluorescence spectrophotometric analysis. In kind it is nucleic-acid assay. The conditions noted are these: Bos taurus. Summed up:
(§6)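 Steady-state fluorescence titration at ambient temperature, with excitation at 330 nm and emission at 376 nm. […] Binding constant derived from the emission changes.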

Data set [27] concerns Mammalian orthoreovirus 1. Briefly: Antiviral activity against Reovirus 1 infected in African green monkey Vero cells assessed as inhibition of virus-induced cytopathicity. The class given is functional, organism-based. Put shortly:
as §1

The nature of data set [28]: Selectivity index, ratio of CC50 for cat CRFK cells to IC50 for chloroquine-resistant asexual erythrocytic stage of Plasmodium falciparum Dd2. The class given is functional. Put shortly: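 Ratio of CRFK CC50 (μM) to Dd2 IC50 […]. CC50 is the 50% cytotoxic concentration in feline kidney CRFK cells, measured as cell viability by colorimetric formazan-based MTS assay. Dd2 IC50 is from the parasite LDH growth-inhibition assay.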

Data set [29] can be described thus: n-octanol-PBS buffer distribution coefficient, log D of the compound at pH 7.4 after 24 hrs by HPLC analysis. In kind it is physicochemical.
For data set [30], the system named is MDCK. Briefly: Cytotoxicity against MDCK cells assessed as alteration of cell morphology by microscopic analysis. The class given is cell-based, Canis lupus familiaris. As to conditions: dog. Put shortly: as §2
Data set [31] in a line: Solubility of the compound in octanol at pH 7.4 by HPLC analysis. In kind it is physicochemical.
Data set [32] has as its system Human betaherpesvirus 5. Briefly: Antiviral activity against Cytomegalovirus AD169 infected in HEL cells assessed as inhibition of virus-induced cytopathicity. In kind it is functional, organism-based.
Data set [33] concerns DNA. Briefly: Binding affinity to calf thymus DNA assessed as hypochromic shift at 66.6 uM after 5 mins by UV-spectrophotometric analysis. The class given is nucleic-acid assay. The conditions noted are these: Bos taurus.
Data set [34] has as its system Influenza A virus H3N2. Briefly: Antiviral activity against Influenza A virus H3N2 infected in MDCK cells assessed as inhibition of virus-induced cytopathicity. The class given is functional, organism-based. Put shortly: as §4
In data set [35] the test system is Plasmodium falciparum. Briefly: Antiplasmodial activity against chloroquine-resistant asexual erythrocytic stage of Plasmodium falciparum Dd2 assessed as parasite growth inhibition by lactate dehydrogenase assay. In kind it is functional, organism-based. Summed up: as §3
Data set [36] relates to Vesicular stomatitis virus. Briefly: Antiviral activity against Vesicular stomatitis virus infected in HEL cells assessed as inhibition of virus-induced cytopathicity. The class given is functional, organism-based. Put shortly:
as §4

Data set [37] concerns Felid alphaherpesvirus 1. Briefly: Antiviral activity against Feline herpesvirus infected in cat CRFK cells assessed as inhibition of virus-induced cytopathicity. In kind it is functional, organism-based. Summed up:
as §1

A short description of data set [38]: Cytotoxicity against cat CRFK cells assessed as cell viability by MTS assay. In kind it is cell-based, Felis catus. Put shortly: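 CRFK cells were exposed to varying sample concentrations. Cell viability was measured with the colorimetric formazan-based MTS assay, and the 50% cytotoxic concentration (CC50) was derived from it.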
For orientation: Tetrazolium dyes change colour on reduction, which living cells bring about.

The subject of data set [39] is Influenza A virus. Briefly: Antiviral activity against influenza A virus H1N1 infected in MDCK cells assessed as inhibition of virus-induced cytopathicity. In kind it is functional, organism-based. Summed up:
as §4

Data set [40] relates to Sindbis virus. Briefly: Antiviral activity against Sindbis virus infected in African green monkey Vero cells assessed as inhibition of virus-induced cytopathicity. The class given is functional, organism-based.
Data set [41] deals with Escherichia coli. Briefly: Binding affinity to Escherichia coli pUC18 DNA by fluorescence spectrophotometric analysis. Summed up: as §6
Data set [42] has as its system Vaccinia virus. Briefly: Antiviral activity against Vaccinia virus infected in HEL cells assessed as inhibition of virus-induced cytopathicity. In kind it is functional, organism-based. The conditions noted are these: Orthopoxvirus vaccinia. Put shortly:
as §4

In data set [43] the test system is HeLa. Briefly: Cytotoxicity against human HeLa cells assessed as growth inhibition by MTT assay. The class given is cell-based.
In data set [44] the test system is DNA. Briefly: Binding affinity to calf thymus DNA at 5:1 DNA to compound ratio by spectrophotometric analysis. The class given is nucleic-acid assay. As to conditions: Bos taurus.

Take `Clc1ccc2c(NCCCNc3nccc(N4CCCCC4)n3)ccnc2c1`: the inhibition result in [1], in data set [3], in data set [8], in data set [10], in [11] and in data set [13] was “inactive” in each case. For the same molecule, the inhibition result in data set [14], in [16], in data set [19], in data set [21], in data set [22] and in [23] was “inactive” each time. The inhibition entry in data set [27], in data set [32], in data set [34], in [36], in data set [37] and in data set [39] was “inactive” each time. In addition, the inhibition entry in [40] and in data set [42] was “inactive” each time. Further, the outcome in [2] and in data set [5] was Active. In data set [4], the MCC worked out at 100 µM. Besides, in [6], the inhibition result was “Active”. Further, the values for the IC50 in data set [7] and in data set [35] were 0.0226 µM and 0.043 µM, respectively. Moreover, the Activity result was “Non-toxic” in data set [9], “Non-toxic” in [25], “Non-toxic” in [30] and 23% in [33]. Further, the log Ks in data set [12] was determined as 4.59; in [15], 5.84; in [18], 4.63; in [26], 3.64; in [41], 3.99. Further, the “Ratio IC50” value in data set [17] stood at 3.2. Moreover, the solubility was determined as 0.25 µM (≈ 0.0992 µg/mL) in [20] and 1.74 µM (≈ 0.691 µg/mL) in [31]. The Tm in [24] came out at 67.8 °C. For the same molecule, the “Ratio CC50/IC50” value in data set [28] amounted to 228. The molecule also had a logD at 24 h in data set [29] of 0.845. In addition, the CC50 in [38] came out at 9.8 µM.

On to `CCN(CC)CCCC(C)Nc1ccnc2cc(Cl)ccc12` (centres undefined) [CHLOROQUINE PHOSPHATE], for which the IC50 in data set [43] worked out at 30 µM. Besides, the outcome in data set [44] was Active.

For orientation: IC50 means the point on the concentration scale where inhibition reaches its midpoint. By solubility is commonly meant the concentration that dissolves in the medium under given conditions. By logD is commonly meant the decadic logarithm of the distribution of all forms, ionised or not, between an organic phase and buffer at a given pH. One may read the CC50 as the concentration giving 50% cytotoxicity.
